Assay results: ChEMBL document CHEMBL3580532, “Deconins A-E: Cuparenic and Mevalonic or Propionic Acid Conjugates from the Basidiomycete Deconica sp. 471” (J Nat Prod, 2015)
In brackets after ≈: the same amount, converted by molar mass. Activity calls are given as the source filed them. The rule behind the calls is not given here.

Experiments:
Pseudomonas aeruginosa [1] = test: Antimicrobial activity against Pseudomonas aeruginosa DSM50071 assessed as inhibition of microbial growth incubated for 24 to 48 hrs by serial dilution assay; assay type: functional, organism-based
Method in brief: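 Broth serial dilution in EBS medium (0.5% peptone, 0.5% glucose, 0.1% meat extract, 0.1% yeast extract, 50 mM HEPES, pH 7.0). Compound stock (1 mg/mL in MeOH) was dried in the first row, then the bacterium was added as a 1:100 inoculum:medium mix. Twofold dilutions covered 66.7 to 0.1 μg/mL. Plates were shaken at 600 rpm, 30 °C, for 24–48 h. MIC was the lowest concentration with no visible growth.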

Escherichia coli [2] = test: Antimicrobial activity against Escherichia coli DSM1116 assessed as inhibition of microbial growth incubated for 24 to 48 hrs by serial dilution assay; assay type: functional
Method in brief: (§1)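 Broth microdilution in EBS medium (peptone, glucose, meat and yeast extract, 50 mM HEPES, pH 7.0). A 1 mg/mL MeOH stock was dried in the first row, then pathogen diluted 1:100 in medium was added and serially diluted 1:1 (66.7 to 0.1 μg/mL tested). Plates were shaken at 600 rpm, 30 °C, for 24−48 h. MIC is the lowest concentration preventing visible growth; blank wells served as negative control.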

Bacillus subtilis [3] = test: Antimicrobial activity against Bacillus subtilis DSM10 assessed as inhibition of microbial growth incubated for 24 to 48 hrs by serial dilution assay; assay type: functional; method in brief: as §1
Micrococcus luteus [4] = test: Antimicrobial activity against Micrococcus luteus DSM1790 assessed as inhibition of microbial growth incubated for 24 to 48 hrs by serial dilution assay; assay type: functional; method in brief: as §1
[5] = test system: Chromobacterium violaceum; test: Antimicrobial activity against Chromobacterium violaceum DSM30191 assessed as inhibition of microbial growth incubated for 24 to 48 hrs by serial dilution assay; assay type: functional; method in brief: as §1
Staphylococcus aureus [6] = test: Antimicrobial activity against Staphylococcus aureus DSM346 assessed as inhibition of microbial growth incubated for 24 to 48 hrs by serial dilution assay; assay type: functional; method in brief: as §1
L929 = test: Cytotoxicity against mouse L929 cells incubated for 5 days by MTT assay; assay type: cell-based; settings: L929, 120 h
Method in brief: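 L929 mouse fibroblasts were grown in EBM-2 with 10% FBS at 37 °C under 10% CO₂. Serial dilutions from a 1 mg/mL MeOH stock were added to cell suspension (50 000/mL) and incubated 5 days. Read-out was MTT with absorbance at 590 nm. IC₅₀ (50% growth inhibition versus control) was taken from dose−response curves; methanol was the negative control.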

Escherichia coli [7] = test: Antimicrobial activity against Escherichia coli DSM1116 assessed as inhibition of microbial growth up to 67 ug/ml incubated for 24 to 48 hrs by serial dilution assay; assay type: functional, organism-based; method in brief: as §1
Micrococcus luteus [8] = test: Antimicrobial activity against Micrococcus luteus DSM1790 assessed as inhibition of microbial growth up to 67 ug/ml incubated for 24 to 48 hrs by serial dilution assay; assay type: functional, organism-based; method in brief: as §1
[9] = test system: Chromobacterium violaceum; test: Antimicrobial activity against Chromobacterium violaceum DSM30191 assessed as inhibition of microbial growth up to 67 ug/ml incubated for 24 to 48 hrs by serial dilution assay; assay type: functional, organism-based; method in brief: as §1
[10] = test system: Schizosaccharomyces pombe; test: Antimicrobial activity against Schizosaccharomyces pombe DSM70572 assessed as inhibition of microbial growth up to 67 ug/ml incubated for 24 to 48 hrs by serial dilution assay; assay type: functional, organism-based
Method in brief: (§2)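 Yeasts and fungi were tested by serial dilution in MYC medium (1.0% phytone peptone, 1.0% glucose, 50 mM HEPES, pH 7.0). Compound from a 1 mg/mL MeOH stock was dried in row A, then inoculum at 1:100 in medium was added and diluted 1:1 down the plate (66.7 to 0.1 μg/mL). Incubation was 30 °C, 600 rpm shaking, 24−48 h. MIC is the lowest concentration with no visible growth.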

Wickerhamomyces anomalus [11] = test: Antimicrobial activity against Pichia anomala DSM6766 assessed as inhibition of microbial growth up to 67 ug/ml incubated for 24 to 48 hrs by serial dilution assay; assay type: functional, organism-based; method in brief: as §2
Mucor hiemalis [12] = test: Antimicrobial activity against Mucor hiemalis DSM2656 […] assessed as inhibition of microbial growth up to 67 ug/ml incubated for 24 to 48 hrs by serial dilution assay; assay type: functional, organism-based; method in brief: as §2
Bacillus subtilis [13] = test: Antimicrobial activity against Bacillus subtilis DSM10 assessed as inhibition of microbial growth up to 67 ug/ml incubated for 24 to 48 hrs by serial dilution assay; assay type: functional, organism-based; method in brief: as §1
Candida albicans [14] = test: Antimicrobial activity against Candida albicans DSM1665 assessed as inhibition of microbial growth up to 67 ug/ml incubated for 24 to 48 hrs by serial dilution assay; assay type: functional, organism-based; method in brief: as §2
Staphylococcus aureus [15] = test: Antimicrobial activity against Staphylococcus aureus DSM346 assessed as inhibition of microbial growth up to 67 ug/ml incubated for 24 to 48 hrs by serial dilution assay; assay type: functional, organism-based; method in brief: as §1
Pseudomonas aeruginosa [16] = test: Antimicrobial activity against Pseudomonas aeruginosa DSM50071 assessed as inhibition of microbial growth up to 67 ug/ml incubated for 24 to 48 hrs by serial dilution assay; assay type: functional, organism-based; method in brief: as §1
[17] = test system: Schizosaccharomyces pombe; test: Antimicrobial activity against Schizosaccharomyces pombe DSM70572 assessed as inhibition of microbial growth incubated for 24 to 48 hrs by serial dilution assay; assay type: functional, organism-based
Method in brief: (§3)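 Broth serial dilution in MYC medium (1.0% phytone peptone, 1.0% glucose, 50 mM HEPES, pH 7.0). Compound stock (1 mg/mL in MeOH) was dried in the first row, then the yeast was added as a 1:100 inoculum:medium mix. Twofold serial dilutions covered 66.7 to 0.1 μg/mL. Plates were shaken at 600 rpm, 30 °C, for 24–48 h. MIC was the lowest concentration with no visible growth. Blank wells served as negative controls.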

Wickerhamomyces anomalus [18] = test: Antimicrobial activity against Pichia anomala DSM6766 assessed as inhibition of microbial growth incubated for 24 to 48 hrs by serial dilution assay; assay type: functional, organism-based; method in brief: as §3
Mucor hiemalis [19] = test: Antimicrobial activity against Mucor hiemalis DSM2656 […] assessed as inhibition of microbial growth incubated for 24 to 48 hrs by serial dilution assay; assay type: functional; method in brief: as §2
Candida albicans [20] = test: Antimicrobial activity against Candida albicans DSM1665 assessed as inhibition of microbial growth incubated for 24 to 48 hrs by serial dilution assay; assay type: functional, organism-based; method in brief: as §3

Molecule | MIC (Staphylococcus aureus [6]) [µg/mL] | IC50 (L929) [µg/mL] | inhibition (Escherichia coli [7]) | inhibition (Micrococcus luteus [8]) | inhibition [9] | inhibition [10] | inhibition (Wickerhamomyces anomalus [11]) | inhibition (Mucor hiemalis [12]) | inhibition (Bacillus subtilis [13]) | inhibition (Candida albicans [14]) | inhibition (Staphylococcus aureus [15]) | inhibition (Pseudomonas aeruginosa [16]) | MIC (Mucor hiemalis [19]) [µg/mL] | also measured
GENTAMICIN | – | – | – | – | – | – | – | – | – | – | – | – | – | MIC (Pseudomonas aeruginosa [1]): 42 µg/mL
CN(C)[C@@H]1C(O)=C(C(N)=O)C(=O)[C@@]2(O)C(O)=C3C(=O)c4c(O)cccc4[C@@](C)(O)[C@H]3[C@H](O)[C@@H]12.Cl [OXYTETRACYCLINE HYDROCHLORIDE] | 0.21 | – | – | – | – | – | – | – | – | – | – | – | – | MIC (Escherichia coli [2]): 0.83 µg/mL; MIC (Bacillus subtilis [3]): 0.83 µg/mL; MIC (Micrococcus luteus [4]): 0.42 µg/mL; MIC [5]: 0.83 µg/mL
CC1(C)[C@@H](O)C(=O)C[C@]1(C)c1ccc(C(=O)O)cc1 | – | > 10 | inactive | inactive | inactive | inactive | inactive | inactive | inactive | inactive | inactive | inactive | – | –
NYSTATIN | – | – | – | – | – | – | – | – | – | – | – | – | 67 | MIC [17]: 33.3 µg/mL; MIC (Wickerhamomyces anomalus [18]): 33.3 µg/mL; MIC (Candida albicans [20]): 67 µg/mL
CC1(C)CC[C@@H](O)[C@]1(C)c1ccc(C(=O)OCC[C@@](C)(O)CC(=O)O)cc1 | 67 | 2.8 (≈ 7.4 µM) | inactive | inactive | inactive | inactive | inactive | inactive | inactive | inactive | – | inactive | – | –
CC1(C)CC(=O)C[C@]1(C)c1ccc(C(=O)OCC[C@@](C)(O)CC(=O)O)cc1 | – | > 10 | inactive | inactive | inactive | inactive | inactive | inactive | inactive | inactive | inactive | inactive | – | –
CC1(C)CCC[C@]1(C)c1ccc(C(=O)OCC[C@@](C)(O)CC(=O)O)cc1 | 67 | > 10 | inactive | inactive | inactive | inactive | inactive | – | – | inactive | – | inactive | 67 | MIC (Bacillus subtilis [3]): 67 µg/mL
CC1(C)CCC[C@]1(C)c1ccc(C(=O)O)cc1 | – | > 10 | inactive | inactive | inactive | inactive | inactive | – | inactive | inactive | inactive | inactive | 67 | –
CC(O)(COC(=O)c1ccc([C@@]2(C)C[C@H](O)CC2(C)C)cc1)C(=O)O (some centres not stated) | 67 | > 10 | inactive | inactive | inactive | inactive | inactive | inactive | inactive | inactive | – | inactive | – | –
CC1(C)CC(=O)C[C@]1(C)C1=CC=C(C(=O)OCC[C@@](C)(O)CC(=O)O)CC1 | – | > 10 | inactive | inactive | inactive | inactive | inactive | inactive | inactive | inactive | inactive | inactive | – | –
